From ChEMBL document CHEMBL3593214, “ent-Abietane-Type and Related Seco-/Nor-diterpenoids from the Rare Chloranthaceae Plant Chloranthus sessilifolius and Their Antineuroinflammatory Activities” (J Nat Prod, 2015)

Legend:
[1] = Antineuroinflammatory activity in mouse BV2 cells assessed as inhibition of LPS-stimulated nitric oxide production preincubated for 4 hrs followed by LPS challenge measured after 24 hrs by Griess assay; type: functional, cell-based; conditions: BV-2
Summary of the method: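 BV-2 mouse microglia (ATCC) kept in DMEM with 1800 mg/L NaHCO3, 10% FBS and penicillin/streptomycin at 37 °C, 5% CO2. Cells were pretreated 4 h with 3.125–100 μM, then LPS 1 μg/mL for 24 h. Supernatant nitrite was measured by Griess reagent at 540 nm against a NaNO2 standard curve. IC50 is the concentration giving 50% inhibition; mean ± SD of three independent experiments.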

[2] = Cytotoxicity against mouse BV2 cells assessed as cell viability at 50 uM by MTT assay relative to control; type: cell-based, BV-2; conditions: read-out: Activity
Summary of the method: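 MTT colorimetric read-out on BV-2 microglia in DMEM/10% FBS at 37 °C, 5% CO2, after treatment at 50 μM. Viability is expressed as percent of untreated control cells; mean ± SD.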

| SMILES | IC50 [1] | viability at 50 µM [2] |
| --- | --- | --- |
| CC(C)C(=O)[C@@H]1C[C@@H]2C(=CC[C@@H]3C(C)(C)[C@H](O)CC[C@@]23C)[C@H]1O | > 100 µM | – |
| CC(C)C(=O)[C@H]1C[C@@H]2C(=CC[C@@H]3C(C)(C)[C@H](O)CC[C@@]23C)[C@H]1O | > 100 µM | – |
| CC(C)C1=CC(=O)[C@@]2(CC1)OC(=O)C[C@@H]1C(C)(C)[C@H](O)CC[C@]12C | > 100 µM | – |
| CC(C)[C@]1(O)C=C2C(=O)C[C@@H]3C(C)(C)[C@H](O)CC[C@@]3(C)[C@@H]2CC1 | > 100 µM | – |
| CC(C)[C@]1(O)C=C2C(=O)C=C3C(C)(C)[C@H](O)CC[C@@]3(C)[C@@H]2CC1 | > 100 µM | – |
| CO[C@]1(C(C)C)C=C2C(=O)C[C@@H]3C(C)(C)[C@H](O)CC[C@@]3(C)[C@@H]2CC1 | 8.3 µM | 96.7% |
| CC1(C)[C@H](O)CC[C@@]2(C)[C@@H]3CC[C@@](O)(C(C)(C)O)C=C3C(=O)C[C@H]12 | > 100 µM | – |
| CC(C)[C@@]1(O)C=C2C(=O)C[C@@H]3C(C)(C)[C@H](O)CC[C@@]3(C)[C@@H]2C[C@H]1O | 37.7 µM | 98.4% |
| CC(C)[C@@]1(O)C=C2C(=O)C[C@@H]3[C@@](C)(CO)CCC[C@@]3(C)[C@@H]2CC1 | 7.4 µM | 96.8% |
| CC(C)(O)c1ccc2c(c1)CC[C@@H]1C(C)(C)[C@H](O)CC[C@@]21C | 17.8 µM | 95.4% |
| CC(C)(O)c1ccc2c(c1)C(=O)C=C1C(C)(C)[C@H](O)CC[C@]12C | > 100 µM | – |
| CC(C)c1ccc2c(c1)[C@H](O)C[C@@H]1C(C)(C)[C@H](O)CC[C@@]21C | 43.9 µM | 94.7% |
| CC(C)C(=O)CC[C@@H]1C(C=O)=C[C@@H](O)[C@@H]2C(C)(C)[C@H](O)CC[C@@]12C | > 100 µM | – |
| CC(C)C(=O)CC[C@@H]1CC(=O)C[C@@H]2C(C)(C)[C@H](O)CC[C@@]12C | > 100 µM | – |
| CC1(C)[C@H](O)CC[C@@]2(C)[C@@H]3CCC(=O)C=C3[C@@H](O)C[C@H]12 | > 100 µM | – |
| CC1(C)[C@H](O)CC[C@@]2(C)[C@@H]3CCC(=O)C=C3[C@H](O)C[C@H]12 | > 100 µM | – |
| CNC(=N)NCCC[C@H](N)C(=O)O [TILARGININE] | 14.4 µM | 98.5% |
